Measured values taken from ChEMBL document CHEMBL1817562, “Docking and SAR studies of D- and L-isofagomine isomers as human β-glucocerebrosidase inhibitors” (Bioorg Med Chem, 2011).

Columns and labels:
[1] = biological target: T1, Beta-galactosidase (Bos taurus) (UniProt Q58D55); assay: Inhibition of bovine liver beta-galactosidase assessed as production of p-nitrophenol at 1000 uM by spectrophotometry
T1 sequence (whole entry): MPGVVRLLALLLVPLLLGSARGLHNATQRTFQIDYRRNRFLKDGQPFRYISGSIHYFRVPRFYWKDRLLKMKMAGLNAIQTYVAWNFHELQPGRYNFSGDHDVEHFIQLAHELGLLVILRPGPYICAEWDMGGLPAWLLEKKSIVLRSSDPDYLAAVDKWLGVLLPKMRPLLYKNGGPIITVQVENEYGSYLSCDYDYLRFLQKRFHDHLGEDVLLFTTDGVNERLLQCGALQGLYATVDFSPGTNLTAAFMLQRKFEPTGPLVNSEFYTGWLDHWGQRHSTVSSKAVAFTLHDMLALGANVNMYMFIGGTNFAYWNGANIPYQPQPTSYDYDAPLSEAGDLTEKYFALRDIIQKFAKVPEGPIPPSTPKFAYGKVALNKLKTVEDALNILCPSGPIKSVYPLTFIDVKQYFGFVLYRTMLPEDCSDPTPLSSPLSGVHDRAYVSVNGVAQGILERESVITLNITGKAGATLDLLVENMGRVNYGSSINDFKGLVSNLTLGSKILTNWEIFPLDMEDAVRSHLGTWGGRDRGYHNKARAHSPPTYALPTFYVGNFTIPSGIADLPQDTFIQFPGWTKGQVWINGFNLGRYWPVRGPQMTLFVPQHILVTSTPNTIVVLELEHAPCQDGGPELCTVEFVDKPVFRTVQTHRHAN
Outline: (§1)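 p-Nitrophenyl glycoside matched to each enzyme, 2 mM, with enzyme at that enzyme's optimum pH: Penicillium decumbens α-L-rhamnosidase pH 4.0, bovine liver β-galactosidase pH 6.8, coffee bean α-galactosidase pH 6.5, jack bean α-mannosidase pH 4.5, snail β-mannosidase pH 4.5. Stopped with 400 mM Na2CO3; released p-nitrophenol read at 400 nm.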

[2] = biological target: Lactase/phlorizin hydrolase (Rattus norvegicus, UniProt Q02401); assay: Inhibition of rat intestinal lactase assessed as production of p-nitrophenol by spectrophotometry
Chain of Lactase/phlorizin hydrolase (Q02401 868-1928 limits assumed): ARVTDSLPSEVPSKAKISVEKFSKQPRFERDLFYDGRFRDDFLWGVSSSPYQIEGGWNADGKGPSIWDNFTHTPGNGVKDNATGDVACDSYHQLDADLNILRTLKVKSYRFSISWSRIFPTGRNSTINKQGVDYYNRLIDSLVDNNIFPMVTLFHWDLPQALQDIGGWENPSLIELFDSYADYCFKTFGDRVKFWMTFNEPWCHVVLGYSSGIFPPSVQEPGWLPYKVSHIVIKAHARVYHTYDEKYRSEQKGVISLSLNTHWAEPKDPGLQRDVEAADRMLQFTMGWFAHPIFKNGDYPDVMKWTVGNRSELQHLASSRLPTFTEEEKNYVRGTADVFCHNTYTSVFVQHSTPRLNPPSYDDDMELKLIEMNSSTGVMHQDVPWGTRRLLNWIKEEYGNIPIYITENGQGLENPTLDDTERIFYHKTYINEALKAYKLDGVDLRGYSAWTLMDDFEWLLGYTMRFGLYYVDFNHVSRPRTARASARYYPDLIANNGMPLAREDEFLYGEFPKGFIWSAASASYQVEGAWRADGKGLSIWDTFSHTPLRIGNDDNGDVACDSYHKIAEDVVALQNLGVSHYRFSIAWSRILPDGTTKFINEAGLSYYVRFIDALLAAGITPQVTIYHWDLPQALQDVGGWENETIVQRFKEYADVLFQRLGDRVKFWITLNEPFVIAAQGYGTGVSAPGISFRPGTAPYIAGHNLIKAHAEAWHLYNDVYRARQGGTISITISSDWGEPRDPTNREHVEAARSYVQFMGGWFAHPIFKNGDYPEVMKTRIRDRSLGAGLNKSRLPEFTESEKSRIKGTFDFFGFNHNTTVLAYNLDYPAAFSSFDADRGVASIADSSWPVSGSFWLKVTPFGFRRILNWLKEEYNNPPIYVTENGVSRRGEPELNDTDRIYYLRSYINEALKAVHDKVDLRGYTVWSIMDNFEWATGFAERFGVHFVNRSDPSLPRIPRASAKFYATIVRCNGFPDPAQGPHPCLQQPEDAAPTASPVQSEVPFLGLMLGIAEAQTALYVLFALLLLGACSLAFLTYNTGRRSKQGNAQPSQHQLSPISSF

Canavalia ensiformis = assay: Inhibition of jack beans alpha-mannosidase assessed as production of p-nitrophenol at 1000 uM by spectrophotometry; outline: as §1
Helix pomatia = assay: Inhibition of snail beta-mannosidase assessed as production of p-nitrophenol at 1000 uM by spectrophotometry; outline: as §1
Penicillium decumbens = assay: Inhibition of Penicillium decumbens alpha-L-rhamnosidase assessed as production of p-nitrophenol at 1000 uM by spectrophotometry; outline: as §1
[3] = Inhibition of rat intestinal cellobiase assessed as production of p-nitrophenol by spectrophotometry
[4] = Inhibition of coffee beans alpha-galactosidase assessed as production of p-nitrophenol by spectrophotometry; design: species or system Coffea
Outline: (§2)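 Commercial enzymes were assayed at their own optimum pH: bovine epididymis α-L-fucosidase pH 5.5, bovine liver β-galactosidase pH 6.8, coffee bean α-galactosidase pH 6.5. Reactions contained 2 mM of the matching p-nitrophenyl glycoside plus enzyme. They were stopped with 400 mM Na2CO3, and released p-nitrophenol was read at 400 nm.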

Oryza sativa = settings: 1000 uM
Rattus norvegicus [5] = species: Rattus norvegicus; settings: 1000 uM
[6] = biological target: Sucrase-isomaltase, intestinal (Rattus norvegicus) (UniProt P23739); settings: 1000 uM
Chain of Sucrase-isomaltase, intestinal (Rattus norvegicus) (P23739 1-1013 limits assumed): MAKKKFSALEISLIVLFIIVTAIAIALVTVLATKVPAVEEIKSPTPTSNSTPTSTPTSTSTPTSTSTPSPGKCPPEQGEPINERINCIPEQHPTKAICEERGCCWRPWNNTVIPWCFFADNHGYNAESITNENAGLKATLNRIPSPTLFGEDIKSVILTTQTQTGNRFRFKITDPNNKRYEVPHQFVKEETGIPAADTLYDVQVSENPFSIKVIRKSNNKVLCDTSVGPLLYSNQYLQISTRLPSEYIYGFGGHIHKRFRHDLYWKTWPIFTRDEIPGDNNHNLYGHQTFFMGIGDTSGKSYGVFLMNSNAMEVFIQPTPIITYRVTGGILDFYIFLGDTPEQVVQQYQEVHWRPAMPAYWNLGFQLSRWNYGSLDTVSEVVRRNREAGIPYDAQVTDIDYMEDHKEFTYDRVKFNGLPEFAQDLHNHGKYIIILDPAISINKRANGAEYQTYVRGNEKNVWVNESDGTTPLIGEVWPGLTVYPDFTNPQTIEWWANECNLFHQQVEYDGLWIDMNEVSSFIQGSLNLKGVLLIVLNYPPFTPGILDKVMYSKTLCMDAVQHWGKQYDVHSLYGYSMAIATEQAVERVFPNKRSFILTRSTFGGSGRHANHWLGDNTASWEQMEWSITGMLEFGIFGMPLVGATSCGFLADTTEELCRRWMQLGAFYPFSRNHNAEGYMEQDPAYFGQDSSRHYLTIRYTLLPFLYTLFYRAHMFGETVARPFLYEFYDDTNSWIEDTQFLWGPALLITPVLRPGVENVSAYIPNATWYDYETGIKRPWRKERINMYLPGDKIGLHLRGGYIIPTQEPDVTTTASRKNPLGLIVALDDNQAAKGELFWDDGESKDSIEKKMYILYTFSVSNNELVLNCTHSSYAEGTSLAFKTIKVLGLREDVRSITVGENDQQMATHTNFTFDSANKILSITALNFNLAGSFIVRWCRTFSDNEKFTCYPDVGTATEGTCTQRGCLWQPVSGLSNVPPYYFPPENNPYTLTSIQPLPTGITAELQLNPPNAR
Chain of Sucrase-isomaltase, intestinal (Rattus norvegicus) (P23739 1014-1841 limits assumed): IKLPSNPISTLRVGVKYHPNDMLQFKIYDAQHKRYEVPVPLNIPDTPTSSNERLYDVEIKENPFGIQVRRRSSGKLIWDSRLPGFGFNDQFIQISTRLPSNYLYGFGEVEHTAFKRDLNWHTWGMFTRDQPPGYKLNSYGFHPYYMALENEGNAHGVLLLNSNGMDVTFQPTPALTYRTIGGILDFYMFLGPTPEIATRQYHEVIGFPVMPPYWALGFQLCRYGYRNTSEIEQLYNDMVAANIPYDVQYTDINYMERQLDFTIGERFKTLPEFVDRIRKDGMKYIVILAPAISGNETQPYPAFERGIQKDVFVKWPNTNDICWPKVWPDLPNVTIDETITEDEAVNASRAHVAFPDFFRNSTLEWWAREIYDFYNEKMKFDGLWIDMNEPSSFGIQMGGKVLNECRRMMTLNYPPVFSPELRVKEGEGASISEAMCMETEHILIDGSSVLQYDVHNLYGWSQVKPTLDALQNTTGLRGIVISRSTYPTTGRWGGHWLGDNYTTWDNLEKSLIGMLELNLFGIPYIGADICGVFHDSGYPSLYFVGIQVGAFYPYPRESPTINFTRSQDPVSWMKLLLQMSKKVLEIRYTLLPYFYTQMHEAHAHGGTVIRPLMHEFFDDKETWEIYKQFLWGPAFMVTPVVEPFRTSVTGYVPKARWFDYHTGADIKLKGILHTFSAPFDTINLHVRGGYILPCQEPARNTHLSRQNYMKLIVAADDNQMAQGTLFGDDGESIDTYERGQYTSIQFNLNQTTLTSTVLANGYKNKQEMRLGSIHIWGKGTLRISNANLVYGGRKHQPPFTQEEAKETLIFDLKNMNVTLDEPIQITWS

[7] = biological target: Sucrase-isomaltase, intestinal (Rattus norvegicus) (UniProt P23739); settings: 1000 uM; remark: listed apart in the source
[8] = biological target: T2, Lysosomal acid glucosylceramidase (Homo sapiens) (UniProt P04062); settings: 1000 uM
T2 sequence (whole entry): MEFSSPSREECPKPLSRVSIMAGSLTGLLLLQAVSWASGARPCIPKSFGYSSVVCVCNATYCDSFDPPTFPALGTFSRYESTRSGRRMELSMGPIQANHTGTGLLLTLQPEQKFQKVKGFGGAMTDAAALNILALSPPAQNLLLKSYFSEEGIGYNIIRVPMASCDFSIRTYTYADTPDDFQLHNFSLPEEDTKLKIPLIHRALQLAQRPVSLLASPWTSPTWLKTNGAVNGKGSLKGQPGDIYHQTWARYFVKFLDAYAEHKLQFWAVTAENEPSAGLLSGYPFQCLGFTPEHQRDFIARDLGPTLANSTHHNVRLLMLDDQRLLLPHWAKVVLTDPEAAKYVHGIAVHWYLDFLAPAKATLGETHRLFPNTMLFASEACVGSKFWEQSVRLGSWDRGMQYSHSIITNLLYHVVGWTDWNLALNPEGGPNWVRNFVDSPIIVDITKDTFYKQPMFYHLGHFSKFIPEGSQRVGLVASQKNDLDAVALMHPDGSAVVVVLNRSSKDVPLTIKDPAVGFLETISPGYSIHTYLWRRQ

[9] = biological target: T3, Tissue alpha-L-fucosidase (Bos taurus) (UniProt Q2KIM0); settings: 1000 uM
T3 sequence (whole entry): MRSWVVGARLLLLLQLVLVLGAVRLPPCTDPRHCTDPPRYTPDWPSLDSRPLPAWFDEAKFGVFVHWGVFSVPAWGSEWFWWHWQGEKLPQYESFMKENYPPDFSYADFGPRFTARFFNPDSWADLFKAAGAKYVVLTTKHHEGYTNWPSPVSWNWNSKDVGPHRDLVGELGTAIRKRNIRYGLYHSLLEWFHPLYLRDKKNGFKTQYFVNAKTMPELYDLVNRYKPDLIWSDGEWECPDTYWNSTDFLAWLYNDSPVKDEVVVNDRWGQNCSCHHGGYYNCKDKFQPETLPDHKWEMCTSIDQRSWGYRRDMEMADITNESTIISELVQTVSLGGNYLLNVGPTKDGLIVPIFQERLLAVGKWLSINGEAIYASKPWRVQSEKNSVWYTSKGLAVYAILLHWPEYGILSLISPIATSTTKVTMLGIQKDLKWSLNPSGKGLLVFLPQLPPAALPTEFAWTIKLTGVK

[10] = Inhibition of almond beta-glucosidase assessed as production of p-nitrophenol using p-nitrophenyl glycoside as substrate by spectrophotometry
[11] = biological target: T4, Glucosylceramidase (Bos taurus) (UniProt Q2KHZ8); assay: Inhibition of bovine liver beta-glucosidase assessed as production of p-nitrophenol using p-nitrophenyl glycoside as substrate at 1000 uM by spectrophotometry
T4 sequence (whole entry): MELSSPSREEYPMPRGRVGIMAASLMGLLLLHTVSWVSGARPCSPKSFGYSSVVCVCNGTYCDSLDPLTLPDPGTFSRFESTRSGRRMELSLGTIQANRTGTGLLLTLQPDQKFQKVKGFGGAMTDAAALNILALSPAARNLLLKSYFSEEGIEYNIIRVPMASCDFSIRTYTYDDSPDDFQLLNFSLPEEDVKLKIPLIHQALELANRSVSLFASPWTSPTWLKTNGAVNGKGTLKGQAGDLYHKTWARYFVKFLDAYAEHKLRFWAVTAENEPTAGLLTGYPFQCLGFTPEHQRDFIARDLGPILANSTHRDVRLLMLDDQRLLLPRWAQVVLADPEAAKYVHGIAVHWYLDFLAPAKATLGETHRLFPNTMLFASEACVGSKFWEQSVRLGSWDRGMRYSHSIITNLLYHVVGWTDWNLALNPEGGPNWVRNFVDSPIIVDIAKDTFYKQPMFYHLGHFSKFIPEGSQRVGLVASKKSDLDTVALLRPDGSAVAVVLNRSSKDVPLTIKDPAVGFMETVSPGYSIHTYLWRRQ

Coffea = assay: Inhibition of coffee beans alpha-galactosidase assessed as production of p-nitrophenol at 1000 uM by spectrophotometry; outline: as §1
[12] = Inhibition of rat intestinal maltase assessed as production of D-glucose using maltose as substrate after 10 to 30 mins by spectrophotometry
Outline: (§3)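 Enzymes were rice α-glucosidase at pH 5.0 and rat small-intestine brush border membranes (Kessler method) at pH 5.8. Each reaction contained 25 mM maltose and enzyme and was incubated 10–30 min at 37 °C. Reactions were stopped by heating at 100 °C for 3 min, then centrifuged. Released D-glucose was measured with a glucose test reagent by absorbance at 505 nm.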

[13] = biological target: T5, Sucrase-isomaltase, intestinal (Rattus norvegicus, UniProt P23739); assay: Inhibition of rat intestinal isomaltase assessed as production of p-nitrophenol at by spectrophotometry
T5 sequence (P23739 1-1013 limits assumed): as the sequence (P23739 1-1013 limits assumed) above
T5 sequence (P23739 1014-1841 limits assumed): as the sequence (P23739 1014-1841 limits assumed) above

Beta-galactosidase = biological target: T6, Beta-galactosidase (Bos taurus, UniProt Q58D55); assay: Inhibition of bovine liver beta-galactosidase assessed as production of p-nitrophenol by spectrophotometry
T6 sequence (Q58D55 whole entry): T1 sequence (whole entry)

[14] = biological target: T5, Sucrase-isomaltase, intestinal; assay: Inhibition of rat intestinal sucrase assessed as release of D-glucose at by spectrophotometry
[15] = Inhibition of rice alpha-glucosidase assessed as production of D-glucose using maltose as substrate after 10 to 30 mins by spectrophotometry; design: species or system Oryza sativa; outline: as §3
[16] = biological target: T7, Tissue alpha-L-fucosidase (Bos taurus, UniProt Q2KIM0); assay: Inhibition of bovine epididymis alpha-L-fucosidase assessed as production of p-nitrophenol by spectrophotometry; outline: as §2
T7 sequence (Q2KIM0 whole entry): T3 sequence (whole entry)

Prunus dulcis = settings: 1000 uM
Rattus norvegicus [17] = species: Rattus norvegicus; assay: Inhibition of rat intestinal cellobiase assessed as production of p-nitrophenol at 1000 uM by spectrophotometry
[18] = Inhibition of rice alpha-glucosidase; design: species or system Oryza sativa; outline: as §3
[19] = Inhibition of rat intestinal maltase; outline: as §3
[20] = biological target: Lactase/phlorizin hydrolase (Rattus norvegicus) (UniProt Q02401); settings: 1000 uM
Chain of Lactase/phlorizin hydrolase (Rattus norvegicus) (Q02401 868-1928 limits assumed): as the sequence (Q02401 868-1928 limits assumed) above

Structure (SMILES)	IC50 [2]	inhibition (Canavalia ensiformis)	inhibition (Helix pomatia)	inhibition (Penicillium decumbens)	IC50 [3]	IC50 [4]	inhibition (Oryza sativa)	inhibition (Rattus norvegicus [5])	inhibition [6]	inhibition [7]	inhibition [8]	inhibition [9]	IC50 [10]	inhibition [11]	inhibition (Coffea)	IC50 [12]	IC50 (Beta-galactosidase)	IC50 [14]	IC50 [15]	inhibition (Prunus dulcis)	also measured
OC[C@@H]1CNC[C@H](O)[C@@H]1O	90 µM	< 50%	< 50%	< 50%	607 µM	450 µM	< 50%	< 50%	< 50%	< 50%	< 50%	< 50%	983 µM	< 50%							inhibition [1]: < 50%
OC[C@H]1CNC[C@@H](O)[C@@H]1O [AFEGOSTAT]	0.12 µM	< 50%	< 50%	< 50%	0.3 µM		< 50%					< 50%	0.98 µM		< 50%	653 µM	3.6 µM	531 µM			IC50 [13]: 290 µM
OC[C@H]1NC[C@H](O)[C@@H](O)[C@@H]1O [DUVOGLUSTAT]		< 50%	< 50%	< 50%	327 µM	880 µM							80 µM	< 50%		0.65 µM			0.03 µM		
OC[C@H]1CNC[C@@H](O)[C@H]1O	0.51 µM	< 50%	< 50%	< 50%	4.5 µM	144 µM	< 50%	< 50%	< 50%	< 50%		< 50%	3.2 µM				21 µM				
OC[C@@H]1NCC[C@@H](O)[C@H]1O	122 µM	< 50%	< 50%	< 50%	809 µM				< 50%		< 50%			< 50%	< 50%	357 µM		225 µM	188 µM	< 50%	IC50 [16]: 260 µM
OC[C@@H]1CNC[C@@H](O)[C@@H]1O	646 µM	< 50%	< 50%	< 50%			< 50%	< 50%	< 50%	< 50%	< 50%	< 50%			< 50%		389 µM			< 50%	inhibition (Rattus norvegicus [17]): < 50%
OCC1(O)CNC[C@H]1O (single isomer, unassigned)																					Ki [18]: 4 µM; Ki [19]: 6 µM
OC[C@H]1NCC[C@@H](O)[C@@H]1O [FAGOMINE]		< 50%	< 50%	< 50%								< 50%			< 50%	113 µM		34 µM	320 µM	< 50%	inhibition (Rattus norvegicus [17]): < 50%; IC50 [13]: 37 µM; inhibition [20]: < 50%
OC[C@H]1NCC[C@@H](O)[C@H]1O		< 50%	< 50%	< 50%		8 µM	< 50%	< 50%	< 50%	< 50%	< 50%	< 50%		< 50%						< 50%	inhibition (Rattus norvegicus [17]): < 50%; inhibition [1]: < 50%; inhibition [20]: < 50%
OC[C@@H]1CNC[C@H](O)[C@H]1O	20 µM	< 50%	< 50%	< 50%			< 50%	< 50%				< 50%	236 µM		< 50%		821 µM	34 µM			
